ChEMBL document CHEMBL2146366, “Discovery of microsomal triglyceride transfer protein (MTP) inhibitors with potential for decreased active metabolite load compared to dirlotapide” (Bioorg Med Chem Lett, 2011)

Experiments:
Rattus norvegicus [1] = experiment: Antiobesity activity in high fat diet-induced obese Sprague-Dawley rat assessed as reduction in body weight at 100 mg/kg, po administered daily for 3 days relative to dirlotapide; type: functional; parameters: scale not given: the % may be the effect or the level left
Rattus norvegicus [2] = experiment: Toxicity in high fat diet-induced obese Sprague-Dawley rat assessed as change in serum ALT level at 3 mg/kg, po qd for 7 days relative to control; type: organism-based; parameters: dose 3 mg/kg, route oral; details: in vivo, 168 h
Method in brief: (§1)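 Seven-day study in high-fat-diet rats. Compound was given once daily by mouth as a spray-dried dispersion, with vehicle controls. Serum ALT was measured alongside food intake, body weight, liver TG and systemic exposure (AUC). ALT is expressed as % change versus vehicle, with significance set at P ≤ 0.05.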

[3] = Fraction unbound in human HepG2 cells by equilibrium dialysis; type: ADME, cell-based
Method in brief: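 Protein binding was measured by equilibrium dialysis under the conditions of the apoB secretion assay in human HepG2 cells, to give unbound fraction.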

Canis familiaris [4] = experiment: Drug metabolism in beagle dog assessed as formation of N-(2-((4-fluorobenzyl)(methyl)amino)-2-oxo-1-phenylethyl)-2-(4'-(1-hydroxy-2-methylpropan-2-yl)biphenyl-2-ylcarboxamido)quinoline-6-carboxamide at 2.5 mg/kg, po administered as single dose; type: ADME, organism-based, Canis lupus familiaris; parameters: dose 2.5 mg/kg, route oral; details: in vivo
[5] = AUC in high fat diet-induced obese Sprague-Dawley rat at 3 mg/kg, po qd for 7 days; type: ADME, organism-based; parameters: dose 3 mg/kg, route oral; details: plasma
Method in brief: (§2)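 Seven-day rat study: once-daily oral dosing at 3, 10 or 30 mg/kg, with 1, 3 and 100 mg/kg also used for one series. Compounds were given as spray-dried dispersions in hydroxypropylmethylcellulose acetate succinate. Food intake, body weight, liver TG and serum ALT were measured against vehicle. Systemic exposure was reported as AUC (ng h/mL). Significance versus vehicle was set at P ≤ 0.05.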

Rattus norvegicus [6] = experiment: Antiobesity activity in high fat diet-induced obese Sprague-Dawley rat assessed as reduction in body weight at 3 mg/kg, po administered daily for 3 days relative to control; type: functional; parameters: scale not given: the % may be the effect or the level left
Rattus norvegicus [7] = experiment: Antiobesity activity in high fat diet-induced obese Sprague-Dawley rat assessed as reduction of food intake at 100 mg/kg, po administered daily for 3 days relative to dirlotapide; type: functional; parameters: scale not given: the % may be the effect or the level left
Method in brief: (§3)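 Male Sprague–Dawley rats (~300 g, n = 5 per group) were acclimatized for seven days to a high-fat diet (45% kcal from fat). They received three consecutive daily oral gavage doses 1.5 h before the dark cycle. Vehicle was SEDDS:H2O 10:90, with SEDDS made of Miglyol 812 10%, triacetin 30%, polysorbate 80 20% and Capmul MCM 30%. Food intake was recorded during dosing, and liver TG was measured afterwards, both against vehicle.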

Rattus norvegicus [8] = experiment: Antiobesity activity in high fat diet-induced obese Sprague-Dawley rat assessed as reduction of body weight at 30 mg/kg, po qd for 7 days; type: functional; parameters: scale not given: the % may be the effect or the level left; method in brief: as §2
Rattus norvegicus [9] = experiment: Antiobesity activity in high fat diet-induced obese Sprague-Dawley rat assessed as reduction of food intake at 30 mg/kg, po administered daily for 3 days relative to dirlotapide; type: functional; parameters: scale not given: the % may be the effect or the level left; method in brief: as §3
Rattus norvegicus [10] = experiment: Antiobesity activity in high fat diet-induced obese Sprague-Dawley rat assessed as reduction of food intake at 3 mg/kg, po administered daily for 3 days relative to dirlotapide; type: functional; parameters: scale not given: the % may be the effect or the level left; method in brief: as §3
Rattus norvegicus [11] = experiment: Antiobesity activity in high fat diet-induced obese Sprague-Dawley rat assessed as reduction in body weight at 3 mg/kg, po administered daily for 3 days relative to dirlotapide; type: functional; parameters: scale not given: the % may be the effect or the level left
Rattus norvegicus [12] = experiment: Antiobesity activity in high fat diet-induced obese Sprague-Dawley rat assessed as reduction of triglyceride accumulation in liver at 3 mg/kg, po qd for 7 days relative to control; type: functional; parameters: scale not given: the % may be the effect or the level left; method in brief: as §2
Rattus norvegicus [13] = experiment: Antiobesity activity in high fat diet-induced obese Sprague-Dawley rat assessed as reduction of food intake at 1 mg/kg, po administered daily for 3 days relative to dirlotapide; type: functional; parameters: scale not given: the % may be the effect or the level left; method in brief: as §3
Rattus norvegicus [14] = experiment: Antiobesity activity in high fat diet-induced obese Sprague-Dawley rat assessed as triglyceride accumulation in liver at 30 mg/kg, po administered daily for 3 days relative to control; type: functional; method in brief: as §3
Rattus norvegicus [15] = experiment: Antiobesity activity in high fat diet-induced obese Sprague-Dawley rat assessed as reduction in body weight at 10 mg/kg, po administered daily for 3 days relative to dirlotapide; type: functional; parameters: scale not given: the % may be the effect or the level left
Rattus norvegicus [16] = experiment: Antiobesity activity in high fat diet-induced obese Sprague-Dawley rat assessed as reduction of food intake at 3 mg/kg, po qd for 7 days relative to control; type: functional; parameters: scale not given: the % may be the effect or the level left; method in brief: as §2
Rattus norvegicus [17] = experiment: Toxicity in high fat diet-induced obese Sprague-Dawley rat assessed as change in serum ALT level at 30 mg/kg, po qd for 7 days relative to control; type: organism-based; parameters: dose 30 mg/kg, route oral; details: in vivo, 168 h; method in brief: as §1
Rattus norvegicus [18] = experiment: Antiobesity activity in high fat diet-induced obese Sprague-Dawley rat assessed as reduction in body weight at 1 mg/kg, po administered daily for 3 days relative to control; type: functional; parameters: scale not given: the % may be the effect or the level left
[19] = AUC in high fat diet-induced obese Sprague-Dawley rat at 30 mg/kg, po qd for 7 days; type: ADME, organism-based; parameters: dose 30 mg/kg, route oral; details: plasma; method in brief: as §2
Rattus norvegicus [20] = experiment: Antiobesity activity in high fat diet-induced obese Sprague-Dawley rat assessed as reduction of food intake at 10 mg/kg, po administered daily for 3 days relative to dirlotapide; type: functional; parameters: scale not given: the % may be the effect or the level left; method in brief: as §3
Rattus norvegicus [21] = experiment: Drug metabolism in rat assessed as formation of 2-(4'-tert-butylbiphenyl-2-ylcarboxamido)-N-(2-(methylamino)-2-oxo-1-phenylethyl)quinoline-6-carboxamide at 30 mg/kg, po administered as single dose; type: ADME, organism-based; parameters: dose 30 mg/kg, route oral; details: in vivo
Rattus norvegicus [22] = experiment: Antiobesity activity in po dosed high fat diet-induced obese Sprague-Dawley rat assessed as reduction of food intake administered daily for 3 days; type: functional; details: 72 h, read-out: MED; method in brief: as §3
Rattus norvegicus [23] = experiment: Antiobesity activity in high fat diet-induced obese Sprague-Dawley rat assessed as reduction in body weight at 1 mg/kg, po administered daily for 3 days relative to dirlotapide; type: functional; parameters: scale not given: the % may be the effect or the level left
Rattus norvegicus [24] = experiment: Drug metabolism in rat assessed as formation of 2-(2'-(6-(2-((4-fluorobenzyl)(methyl)amino)-2-oxo-1-phenylethylcarbamoyl)quinolin-2-ylcarbamoyl)biphenyl-4-yl)-2-methylpropanoic acid at 30 mg/kg, po administered as single dose; type: ADME, organism-based; parameters: dose 30 mg/kg, route oral; details: in vivo
Canis familiaris [25] = experiment: Drug metabolism in beagle dog assessed as formation of 2-(4'-tert-butylbiphenyl-2-ylcarboxamido)-N-(2-(methylamino)-2-oxo-1-phenylethyl)quinoline-6-carboxamide at 2.5 mg/kg, po administered as single dose; type: ADME, organism-based, Canis lupus familiaris; parameters: dose 2.5 mg/kg, route oral; details: in vivo
Rattus norvegicus [26] = experiment: Antiobesity activity in high fat diet-induced obese Sprague-Dawley rat assessed as reduction in body weight at 10 mg/kg, po administered with 25% SDD formulation daily for 3 days relative to dirlotapide; type: functional; parameters: scale not given: the % may be the effect or the level left
[27] = Oral bioavailability in rat at 30 mg/kg; type: ADME, organism-based; details: in vivo
Rattus norvegicus [28] = experiment: Antiobesity activity in high fat diet-induced obese Sprague-Dawley rat assessed as reduction of triglyceride accumulation in liver at 30 mg/kg, po qd for 7 days relative to control; type: functional; parameters: scale not given: the % may be the effect or the level left; method in brief: as §2
Rattus norvegicus [29] = experiment: Antiobesity activity in high fat diet-induced obese Sprague-Dawley rat assessed as reduction of food intake at 10 mg/kg, po administered with 25% SDD formulation daily for 3 days relative to control; type: functional; parameters: scale not given: the % may be the effect or the level left
Method in brief: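 Three-day oral dosing study in male Sprague–Dawley rats (~300 g, n = 5 per group) fed a high-fat diet (45% kcal from fat). Animals received daily gavage doses 1.5 h before the dark cycle. Compound was given as a spray-dried dispersion made by spray drying compound with hydroxypropylmethylcellulose acetate succinate. Food intake was recorded during dosing and liver TG measured afterwards, both against vehicle.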

Rattus norvegicus [30] = experiment: Antiobesity activity in high fat diet-induced obese Sprague-Dawley rat assessed as reduction of food intake at 100 mg/kg, po administered daily for 3 days relative to control; type: functional; parameters: scale not given: the % may be the effect or the level left; method in brief: as §3
Rattus norvegicus [31] = experiment: Antiobesity activity in high fat diet-induced obese Sprague-Dawley rat assessed as reduction in body weight at 30 mg/kg, po administered daily for 3 days relative to control; type: functional; parameters: scale not given: the % may be the effect or the level left

- fraction unbound [3]: 0.00063
- Drug metabolism (Canis familiaris [4]): Active
- AUC at 168 h [5]: 12 ng·h/mL
- AUC at 168 h [19]: 65 ng·h/mL
- Drug metabolism (Rattus norvegicus [21]): Active
- Drug metabolism (Rattus norvegicus [24]): Active
- Drug metabolism (Canis familiaris [25]): Active
- bioavailability [27]: < 3%
Structure (SMILES): CN(Cc1ccc(F)cc1)C(=O)[C@@H](NC(=O)c1ccc2nc(NC(=O)c3ccccc3-c3ccc(C(C)(C)C)cc3)ccc2c1)c1ccccc1
- Activity (Rattus norvegicus [1]): 75%
- Activity (Rattus norvegicus [2]): 168%
- Activity (Rattus norvegicus [6]): 67%
- Activity (Rattus norvegicus [7]): 35%
- Activity (Rattus norvegicus [8]): 220%
- Activity (Rattus norvegicus [9]): 37%
- Activity (Rattus norvegicus [10]): 6%
- Activity (Rattus norvegicus [11]): 10%
- Activity (Rattus norvegicus [12]): 43%
- Activity (Rattus norvegicus [13]): 5%
- Activity (Rattus norvegicus [14]): 102%
- Activity (Rattus norvegicus [15]): 97%
- Activity (Rattus norvegicus [16]): 25%
- Activity (Rattus norvegicus [17]): 237%
- Activity (Rattus norvegicus [18]): 32%
- Activity (Rattus norvegicus [20]): 46%
- minimal effective dose (Rattus norvegicus [22]): 3 mg/kg
- Activity (Rattus norvegicus [23]): 25%
- Activity (Rattus norvegicus [26]): 32%
- Activity (Rattus norvegicus [28]): 212%
- Activity (Rattus norvegicus [29]): 33%
- Activity (Rattus norvegicus [30]): 47%
- Activity (Rattus norvegicus [31]): 89%
